GASC1 inh: KDM4C (human) demethylase inhibition. Q9H3R0. GST-KDM4C 2-372, H3K9me3 peptide, LANCE TR-FRET. inhibition, % at 12.5 µM. 0.15% of 96,000 active;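 active = mean replicate inhibition above about 25%, with at least 55% of replicates also reaching it, limit read from the data, passing the limit was not always enough; inconclusive = only one of those two conditions met; inactive = neither condition met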
Target sequence (Q9H3R0 2-372 limits assumed): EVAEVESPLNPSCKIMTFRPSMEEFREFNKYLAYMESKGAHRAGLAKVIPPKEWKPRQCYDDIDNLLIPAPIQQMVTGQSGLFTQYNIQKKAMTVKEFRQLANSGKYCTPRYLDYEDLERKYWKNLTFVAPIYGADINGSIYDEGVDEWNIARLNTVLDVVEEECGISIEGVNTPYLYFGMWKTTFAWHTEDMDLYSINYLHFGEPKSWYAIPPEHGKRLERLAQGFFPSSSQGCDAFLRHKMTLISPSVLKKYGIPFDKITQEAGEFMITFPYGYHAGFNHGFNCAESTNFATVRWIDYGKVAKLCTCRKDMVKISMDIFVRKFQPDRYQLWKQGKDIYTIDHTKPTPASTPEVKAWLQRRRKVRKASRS
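Compound: one test concentration per compound; Material: GST-GASC-1 enzyme fragment 2-372; Amount: GASC-1 enzyme at 10 nM final in reaction; Also added: H3K9me3 peptide substrate, Fe(II), 2-oxoglutarate; Technique: LANCE TR-FRET; Times: 30 min demethylation and 1 h detection at room temperature.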
T cruzi growth-1: inhibitors of T. cruzi proliferation; T. cruzi beta-gal in NIH3T3, GalScreen luminescence, 90 h; 5.9% of 77,000 active; inhibition, % at 8.34 µM; AID 624255;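 active = mean inhibition above about 93%, with at least 55% of replicates each passing it, limit read from the data, passing the limit was not always enough; inconclusive = only one of those two conditions holds; inactive = neither condition holds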
IDH1 R132H inh: IDH1 R132H (human) inhibition | 0.18% of 70,000 active | inhibition, % at 10 µM | IDH1 R132H reductase, diaphorase/resazurin fluorescence, 60 min | AID 624101; in the data active = inhibition above about 34%; inconclusive = no clear call, values can overlap the other calls; inactive = below about 11%;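 also: 0% = DMSO and 100% = no enzyme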
T cruzi growth-2: inhibitors of T. cruzi proliferation; T. cruzi beta-gal in NIH3T3, GalScreen luminescence, 90 h; 72% of 5,600 active; shares compounds with T cruzi growth-1; inhibition, % at 8.35 µM; AID 651739;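 active = mean replicate inhibition above about 95% and at least 55% of replicates individually reaching it, limit read from the data; inconclusive = only one of the two criteria is met; inactive = neither criterion is met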
T cruzi growth-3: Trypanosoma cruzi proliferation inhibition. AID 651740. inhibition, % at 2.09 µM. shares compounds with T cruzi growth-1. T. cruzi beta-gal in NIH3T3, GalScreen luminescence, 90 h. 21% of 5,600 active;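 active = mean inhibition above about 95%, with at least 55% of replicates also reaching it, limit read from the data; inconclusive = meets just one of the two conditions; inactive = meets neither condition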;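 also: plate controls were neutral control median for no effect and positive control median for full effect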
3T3 cytotox: NIH/3T3 (mouse) viability loss. shares compounds with T cruzi growth-1. NIH/3T3 viability, CellTiter-Glo ATP luminescence, 90 h. cytotoxicity (signal decrease), % at 8.35 µM. 14% of 5,600 active. AID 651742;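 active = mean signal decrease across replicates above about 35% based on untreated-well scatter, with enough replicates individually passing, limit read from the data; inconclusive = no rule stated though some were filed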;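 also: 0% = median of neutral control wells and 100% = median of positive control wells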
3T3 cytotox 2: cytotoxicity in mouse NIH/3T3 fibroblasts | inhibition, % at 24.9 µM | AID 651744 | 56% of 5,600 active | shares compounds with T cruzi growth-1 | NIH/3T3 viability, CellTiter-Glo ATP luminescence, 90 h;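 active = mean loss of cell viability signal at or above a set limit, and enough replicates individually reaching it; inconclusive = meets only the mean limit or only the replicate share; inactive = meets neither condition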;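 also: 0% = median of neutral control wells and 100% = median of positive control wells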
* = called active by the depositor; ? = inconclusive; . = no result shown. Shown is part of a subset that was picked to be rich in hits.

SMILES	GASC1 inh	T cruzi growth-1	IDH1 R132H inh	others
C[C@H]1CN([C@@H](C)CO)S(=O)(=O)c2ccc(-c3ccc(F)cc3)cc2O[C@H]1CN(C)C(=O)Nc1ccc(F)cc1	-1.3	120.3*	.	T cruzi growth-2=100.9*;T cruzi growth-3=80.9;3T3 cytotox=62.1*;3T3 cytotox 2=76.3*
C[C@@H]1CCCCO[C@H](CN(C)C(=O)Nc2ccccc2)[C@H](C)CN([C@@H](C)CO)C(=O)c2cc(NC(=O)Cc3ccccc3)ccc2O1	-1.0	39.5	0.1
C[C@H]1CN([C@@H](C)CO)C(=O)c2ccccc2-c2ccccc2CO[C@H]1CN(C)S(=O)(=O)c1ccc(F)cc1	-0.5	0.1	.
COc1ccc(NC(=O)N(C)C[C@@H]2OCCCC[C@@H](C)Oc3ccc(NC(=O)CCCN(C)C)cc3C(=O)N([C@H](C)CO)C[C@H]2C)cc1	-0.9	-1.8	.
Cc1ccccc1S(=O)(=O)N(C)C[C@H]1OCc2ccccc2-c2ccccc2C(=O)N([C@@H](C)CO)C[C@H]1C	0.9	91.7	-3.8
C[C@@H]1CN([C@@H](C)CO)C(=O)c2cc(/C=C/c3ccccc3)cnc2O[C@@H]1CN(C)S(C)(=O)=O	10.5	-1.0	-5.2
C[C@H]1CN([C@@H](C)CO)S(=O)(=O)c2ccc(C#CC3CCCC3)cc2O[C@@H]1CN(C)C(=O)C1CC1	-0.4	-22.1	2.3
C[C@@H]1CCCCO[C@@H](CN(C)S(=O)(=O)c2ccc(Cl)cc2)[C@H](C)CN([C@@H](C)CO)C(=O)c2cc(NS(=O)(=O)c3cccs3)ccc2O1	0.1	102.0*	-0.4	T cruzi growth-2=105.0*;T cruzi growth-3=83.3;3T3 cytotox=20.6;3T3 cytotox 2=-2.2
CC(C)CC1(C)N=C(c2ccccc2)C(=S)N1 (centres undefined)	.	.	0.1
CN1c2ccc(-c3cccc(F)c3)cc2[C@H]2[C@H](CCN2C(=O)C2CC2)[C@H]1CO	-2.3	65.8	.
CCCC#Cc1ccc2c(c1)O[C@@H](CN(C)Cc1ccc3c(c1)OCO3)[C@H](C)CN([C@@H](C)CO)S2(=O)=O	17.7	?	-0.1	T cruzi growth-2=97.8*;T cruzi growth-3=107.8*;3T3 cytotox=51.3*;3T3 cytotox 2=103.7*
O=C(C[C@@H]1CC[C@H]2[C@@H](COC[C@H](O)CN2C(=O)c2ccc3c(c2)OCO3)O1)NCCN1CCCCC1	-0.1	71.5	.
C[C@@H]1CCCCO[C@H](CN(C)C(=O)c2ccncc2)[C@@H](C)CN([C@H](C)CO)C(=O)c2cc(NC(=O)CCCCCC(=O)Nc3ccccc3N)ccc2O1	0.9	6.8	16.9
C[C@H]1CCCCO[C@H](CN(C)S(=O)(=O)c2ccccc2)[C@@H](C)CN([C@@H](C)CO)C(=O)c2cc(NS(=O)(=O)c3cccs3)ccc2O1	-1.9	60.9	0.0
COc1ccc(-c2ccccc2[C@H]2[C@@H](C#N)N(C(=O)NC3CCCC3)[C@H]2CO)cc1	1.1	.	.
C[C@H]1CN([C@@H](C)CO)S(=O)(=O)c2ccc(-c3ccccc3)cc2O[C@@H]1CN(C)Cc1ccccn1	0.3	14.3	2.8
CCC(=O)N1C[C@H](C)[C@H](OC)CN(C)C(=O)c2ccc(NS(C)(=O)=O)cc2OC[C@@H]1C	-0.1	34.2	0.1
Cc1ccc([N+](=O)[O-])cc1NC(=O)CN(c1ccccc1F)S(C)(=O)=O	.	.	-0.8
C[C@@H]1CN([C@H](C)CO)C(=O)Cc2cc(NS(=O)(=O)c3ccc(F)cc3)ccc2O[C@@H]1CN(C)S(=O)(=O)c1ccc(Cl)cc1	13.5	74.0	.
COc1cccc(NC(=O)N(C)C[C@@H]2Oc3cc(C#Cc4ccncc4)ccc3S(=O)(=O)N([C@@H](C)CO)C[C@@H]2C)c1	-1.5	49.4	.
CC(C)NC(=O)N(C)C[C@@H]1Oc2cc(-c3cncnc3)ccc2S(=O)(=O)N([C@@H](C)CO)C[C@@H]1C	3.4	-2.9	0.5
COc1cccc(-c2ccc([C@@H]3[C@@H](CO)N4CCCCN(C(=O)NC(C)C)C[C@@H]34)cc2)c1	-3.1	99.6*	.	T cruzi growth-2=102.1*;T cruzi growth-3=24.1;3T3 cytotox=-9.1;3T3 cytotox 2=?
N#Cc1ccc(-c2ccc3c(c2)[C@@H]2[C@@H](CCN2C(=O)c2ccncc2)[C@H](CO)N3)cc1	-2.1	76.9	.
COc1ccc(-c2ccc([C@H]3[C@H](C#N)N(C(=O)c4cccnc4)[C@H]3CO)cc2)cc1	-1.3	106.9*	.	T cruzi growth-2=108.3*;T cruzi growth-3=34.4;3T3 cytotox=-2.7;3T3 cytotox 2=30.8*

Screens: PubChem BioAssay, Broad Institute
